This passage reports Activity results from ChEMBL document CHEMBL1159309, “A prolyl endopeptidase-inhibiting benzofuran dimer from Polyozellus multiflex” (J Nat Prod, 2002).

Common to all, as to design: scale not given: the % may be the effect or the level left
Experiment [1] in a line: Inhibition of trypsin at 97.6 uM relative to control. The procedure, abridged:
(§1)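 Enzyme assays run per supplier catalogue protocols, substrates as printed: […], elastase N-succinyl-Ala-Ala-Ala-pNA. Test sample given in MeOH; control received 10 µL MeOH in its place. Activity relative to solvent-treated control, mean of five data points with standard error of the mean.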

The nature of experiment [2]: Inhibition of trypsin at 12.2 uM relative to control. The method, boiled down: as §1
Experiment [3] in a line: Inhibition of chymotrypsin at 12.2 uM relative to control. The procedure, abridged: as §1
A short description of experiment [4]: Inhibition of elastase at 97.6 uM relative to control. The procedure, abridged: as §1
The nature of experiment [5]: Inhibition of elastase at 12.2 uM relative to control. The procedure, abridged: as §1
Experiment [6] is described as follows: Inhibition of elastase at 2.4 uM relative to control. The method, boiled down: as §1
Experiment [7] is described as follows: Inhibition of trypsin at 2.4 uM relative to control. The method, boiled down: as §1
Experiment [8] in a line: Inhibition of chymotrypsin at 2.4 uM relative to control. The procedure, abridged: as §1
Experiment [9] in a line: Inhibition of chymotrypsin at 97.6 uM relative to control. The procedure, abridged: as §1

`COC(=O)c1oc2cc(O)c(O)cc2c1-c1c(C(=O)OC)oc2cc(O)c(O)cc12`: the Activity in [1] worked out at 5.9%; in [2], 5.6%; in experiment [3], 6.6%; in [4], 29%; in [5] it was 27.6%; in experiment [6], 22%. The Activity worked out at 3.1% in experiment [7], 3.7% in experiment [8] and 4% in experiment [9].
